From article PMC6598223 (Saudi Pharmaceutical Journal : SPJ, 2019)
Read-outs that look alike come from different tables or passages of the source.

Tests used:
[1] = system: MDA-MB-231 cells; test: Alamar Blue cytotoxicity assay, MDA-MB-231; format: cell-based, human; conditions: read-out: 24 h IC50 MDA-MB-231
How it was run: (§1)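 Cells grown in DMEM with L-glutamine, 10% FBS and 1% penicillin–streptomycin at 37 °C, 5% CO2. They were seeded at 1 × 10^4 cells/well and grown 24 h, then given test compound dilutions in growth medium for 24 h. Alamar Blue was added (final 10 μg/ml) for 2–4 h at 37 °C, and fluorescence was read ([…]). Viability was calculated per line, and IC50s were averaged across HeLa, A549 and MDA-MB-231.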

[2] = system: A549 cells; test: Alamar Blue cytotoxicity assay, A549; format: cell-based, human
How it was run: as §1

[3] = system: HeLa cells; test: Alamar Blue cytotoxicity assay, HeLa; format: cell-based, human; conditions: read-out: 24 h IC50 HeLa
How it was run: as §1

[4] = molecular target: VEGFR2 (Homo sapiens, UniProt P35968); test: biochemical
[5] = molecular target: EGFR (Homo sapiens, UniProt P00533); test: biochemical
[6] = system: HeLa, A549 and MDA-MB-231 cells; test: Average cytotoxicity over the tested cell lines; format: cell-based; conditions: Homo sapiens, 24 h, read-out: average IC50 against the tested cell lines
How it was run: as §1

[7] = system: HeLa cells; test: Annexin V/PI apoptosis assay; format: cell-based, human; conditions: 24 h
How it was run: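 HeLa cells were exposed to test compound at 5 or 10 μM for 24 h, with an untreated control. Apoptotic versus necrotic death was scored by annexin V/PI staining, reported as percentage of cells undergoing apoptosis.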

[8] = system: caspase-9 in HeLa cells; test: Caspase-9 activity assay; format: cell-based, human; conditions: 5 and 10 μM, 24 h
How it was run: (§2)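 HeLa cells were seeded at 1 × 10^5/well in duplicate and grown 24 h. They were then treated with test compound at 1, 5, 10 and 20 µM, with 0.1% DMSO (v/v) as control. After 24 h, activity was measured with the Caspase-Glo 3/7 (caspase-3/7), Caspase-Glo 8 (caspase-8) or Caspase-Glo 9 (caspase-9) kit.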

[9] = system: caspase-8 in HeLa cells; test: Caspase-8 activity assay; format: cell-based, human; conditions: 5 and 10 μM, 24 h
How it was run: as §2

[10] = system: caspase-3/7 in HeLa cells; test: Caspase-3/7 activity assay; format: cell-based, human; conditions: 10 μM, 24 h
How it was run: as §2

[11] = system: HeLa cells; test: ROS production; format: cell-based, human; conditions: 40 μM, 24 h
How it was run: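 HeLa cells were treated with test compound at 10 or 40 µM for 24 h, with 0.1% DMSO (v/v) as control. Intracellular superoxide was detected with the Muse Oxidative Stress Kit, and cells were analysed on a Muse Cell Analyzer. The read-out was the percentage of cells with elevated ROS.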

[12] = Homo sapiens, A549, 24 h, read-out: 24 h IC50 A549, Alamar Blue, 24 h treatment
[13] = read-out: 24 h IC50 A549, Alamar Blue, 24 h treatment

Sequence of VEGFR2 (P35968 20-1356): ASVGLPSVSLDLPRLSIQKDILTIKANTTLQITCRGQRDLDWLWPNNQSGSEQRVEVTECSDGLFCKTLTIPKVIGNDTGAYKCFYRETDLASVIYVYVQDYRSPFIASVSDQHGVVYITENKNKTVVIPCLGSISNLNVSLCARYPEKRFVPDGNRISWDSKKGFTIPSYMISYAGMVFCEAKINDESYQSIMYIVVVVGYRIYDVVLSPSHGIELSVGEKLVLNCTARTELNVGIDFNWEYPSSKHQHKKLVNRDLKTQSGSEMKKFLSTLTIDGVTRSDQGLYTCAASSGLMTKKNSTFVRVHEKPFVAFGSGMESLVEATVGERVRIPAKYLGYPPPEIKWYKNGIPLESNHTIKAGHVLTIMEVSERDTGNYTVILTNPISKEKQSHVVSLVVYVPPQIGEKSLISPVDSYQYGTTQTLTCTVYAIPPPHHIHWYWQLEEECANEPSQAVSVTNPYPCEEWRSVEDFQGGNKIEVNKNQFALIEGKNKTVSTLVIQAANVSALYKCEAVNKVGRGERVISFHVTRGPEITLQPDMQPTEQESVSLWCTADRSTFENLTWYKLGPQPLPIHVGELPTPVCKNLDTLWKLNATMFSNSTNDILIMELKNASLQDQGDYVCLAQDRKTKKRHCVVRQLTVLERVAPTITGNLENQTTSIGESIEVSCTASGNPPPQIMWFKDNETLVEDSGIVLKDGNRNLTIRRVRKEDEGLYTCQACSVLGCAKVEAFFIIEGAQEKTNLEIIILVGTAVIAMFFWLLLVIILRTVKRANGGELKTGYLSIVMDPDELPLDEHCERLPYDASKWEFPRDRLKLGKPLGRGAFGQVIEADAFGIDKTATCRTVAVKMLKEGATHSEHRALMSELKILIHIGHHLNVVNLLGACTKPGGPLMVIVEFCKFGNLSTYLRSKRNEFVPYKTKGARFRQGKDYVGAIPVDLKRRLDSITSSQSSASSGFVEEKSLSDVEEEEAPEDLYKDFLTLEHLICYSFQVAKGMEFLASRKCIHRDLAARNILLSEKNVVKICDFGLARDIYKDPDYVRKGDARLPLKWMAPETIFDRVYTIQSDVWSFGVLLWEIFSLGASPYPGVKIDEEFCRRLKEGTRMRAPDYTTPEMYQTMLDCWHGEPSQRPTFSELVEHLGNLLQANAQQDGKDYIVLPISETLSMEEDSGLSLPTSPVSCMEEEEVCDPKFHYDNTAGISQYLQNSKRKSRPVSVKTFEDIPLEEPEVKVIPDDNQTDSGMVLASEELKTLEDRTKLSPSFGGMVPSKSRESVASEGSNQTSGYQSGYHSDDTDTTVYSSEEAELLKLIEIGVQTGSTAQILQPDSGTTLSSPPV
Sequence of EGFR (P00533 25-1210): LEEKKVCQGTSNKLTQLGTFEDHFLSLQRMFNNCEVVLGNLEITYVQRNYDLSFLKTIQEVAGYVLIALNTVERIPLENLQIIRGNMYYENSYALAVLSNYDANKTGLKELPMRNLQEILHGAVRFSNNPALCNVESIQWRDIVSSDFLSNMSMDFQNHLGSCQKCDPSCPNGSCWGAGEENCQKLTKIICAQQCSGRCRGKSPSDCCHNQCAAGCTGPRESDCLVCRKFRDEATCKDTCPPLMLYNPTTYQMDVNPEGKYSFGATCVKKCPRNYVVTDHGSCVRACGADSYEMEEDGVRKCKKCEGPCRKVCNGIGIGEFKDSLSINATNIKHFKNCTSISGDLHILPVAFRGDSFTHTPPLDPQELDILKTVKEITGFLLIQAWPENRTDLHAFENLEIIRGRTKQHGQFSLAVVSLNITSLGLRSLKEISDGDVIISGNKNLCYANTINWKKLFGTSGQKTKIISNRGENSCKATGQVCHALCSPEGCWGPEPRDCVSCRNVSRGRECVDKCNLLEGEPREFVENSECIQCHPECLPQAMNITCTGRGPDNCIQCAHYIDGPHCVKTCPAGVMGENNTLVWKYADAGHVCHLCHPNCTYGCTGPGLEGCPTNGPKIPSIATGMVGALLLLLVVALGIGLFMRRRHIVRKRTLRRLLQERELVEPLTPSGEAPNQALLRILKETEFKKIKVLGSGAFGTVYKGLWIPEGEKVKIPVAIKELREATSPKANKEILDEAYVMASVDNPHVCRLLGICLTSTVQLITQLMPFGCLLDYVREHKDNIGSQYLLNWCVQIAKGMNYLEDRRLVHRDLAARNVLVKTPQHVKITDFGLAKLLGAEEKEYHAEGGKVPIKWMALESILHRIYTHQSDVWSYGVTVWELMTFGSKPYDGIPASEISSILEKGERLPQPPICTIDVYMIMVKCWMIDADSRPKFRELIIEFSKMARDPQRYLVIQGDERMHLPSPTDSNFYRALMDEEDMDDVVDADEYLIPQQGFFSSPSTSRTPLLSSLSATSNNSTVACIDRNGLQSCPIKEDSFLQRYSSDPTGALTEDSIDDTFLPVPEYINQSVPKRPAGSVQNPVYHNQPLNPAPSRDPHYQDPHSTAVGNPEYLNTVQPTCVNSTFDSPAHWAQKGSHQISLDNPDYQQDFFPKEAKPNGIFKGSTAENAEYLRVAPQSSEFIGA

Row | SMILES | IC50 ([1]; Homo sapiens, MDA-MB-231, 24 h) [µM] | IC50 [2, 12] [µM] | IC50 ([3]; Homo sapiens, HeLa, 24 h) [µM] | IC50 [6] [µM] | other results
1 | CCOC(=O)CN1C(=O)NC(c2ccccc2)(c2ccccc2)C1=O [Compound 2, ethyl (5,5-diphenylhydantoin-3-yl)acetate] | 263 ± 3.4 | 108 ± 3.7 | 241 ± 1.3 | – | –
2 | NNC(=O)CN1C(=O)NC(c2ccccc2)(c2ccccc2)C1=O [Compound 3, 2-(2,4-dioxo-5,5-diphenylimidazolidin-3-yl)acetohydrazide] | 278 ± 2 | 278 ± 7.5 | 236 ± 3.5 | – | –
3 | O=C(CN1C(=O)NC(c2ccccc2)(c2ccccc2)C1=O)NN=Cc1ccc(Cl)cc1 [Compound 5, N'-(4-Chlorobenzylidene)-2-(2,5-dioxo-4,4-diphenylimidazolidin-1-yl)acetohydrazide] | 196 ± 1.7 | 157 ± 1.4 | 123 ± 2.6 | – | –
4 | COc1ccc(C=NNC(=O)CN2C(=O)NC(c3ccccc3)(c3ccccc3)C2=O)cc1OC [Compound 8, N′-(3,4-Dimethoxybenzylidene)-2-(2,5-dioxo-4,4-diphenylimidazolidin-1-yl)acetohydrazide] | 154 ± 1.1 | 162 ± 2.3 | 60 ± 3.3 | – | –
5 | COc1cc(C=NNC(=O)CN2C(=O)NC(c3ccccc3)(c3ccccc3)C2=O)ccc1O [Compound 9, 2-(2,5-Dioxo-4,4-diphenylimidazolidin-1-yl)-N′-(4-hydroxy-3-methoxybenzylidene)acetohydrazide] | 136 ± 3.9 | 175 ± 4.3 | 50 ± 1 | – | –
6 | O=C(CN1C(=O)NC(c2ccccc2)(c2ccccc2)C1=O)NN=Cc1ccc2c(c1)OCO2 [Compound 10, N′-(Benzo[d][1,3]dioxol-5-ylmethylene)-2-(2,5-dioxo-4,4-diphenylimidazolidin-1-yl)acetohydrazide] | 200 ± 4.1 | 267 ± 6 | 113 ± 0.9 | – | –
7 | COc1cc(C=NNC(=O)CN2C(=O)NC(c3ccccc3)(c3ccccc3)C2=O)cc(OC)c1OC [Compound 11, 2-(2,5-Dioxo-4,4-diphenylimidazolidin-1-yl)-N′-(3,4,5-trimethoxybenzylidene)acetohydrazide] | 133 ± 0.7 | 170 ± 4.2 | 53 ± 2.1 | – | –
8 | COc1cc(OC)c(OC)cc1C=NNC(=O)CN1C(=O)NC(c2ccccc2)(c2ccccc2)C1=O [Compound 12] | – | – | – | – | IC50 ([1]; Alamar Blue, 24 h treatment): > 350 µM; IC50 [2, 13]: 116 ± 1.3 µM; IC50 ([3]; Alamar Blue, 24 h treatment): 39 ± 3.1 µM
9 | O=C(CN1C(=O)NC(c2ccccc2)(c2ccccc2)C1=O)NN=Cc1c[nH]c2ccccc12 [Compound 13, N′-((1H-indol-3-yl)methylene)-2-(2,5-dioxo-4,4-diphenylimidazolidin-1-yl)acetohydrazide] | 156 ± 3.1 | 160 ± 0.8 | 10 ± 2.1 | 109 | IC50 [4]: 0.47 ± 0.09 µM; IC50 [5]: 0.1 ± 0.02 µM
10 | O=C(CN1C(=O)NC(c2ccccc2)(c2ccccc2)C1=O)NN=C1C(=O)Nc2ccccc21 [Compound 14, 2-(2,5-Dioxo-4,4-diphenylimidazolidin-1-yl)-N′-(2-oxoindolin-3-ylidene)acetohydrazide] | 123 ± 0.8 | 116 ± 1.6 | 30 ± 2.6 | – | –
11 | O=C(CN1C(=O)NC(c2ccccc2)(c2ccccc2)C1=O)NN=C1C(=O)Nc2ccc(Cl)cc21 [Compound 15, N′-(5-Chloro-2-oxoindolin-3-ylidene)-2-(2,5-dioxo-4,4-diphenylimidazolidin-1-yl)acetohydrazide] | 311 ± 5.5 | 72 ± 3 | 53 ± 2.2 | – | –
12 | O=C(CN1C(=O)NC(c2ccccc2)(c2ccccc2)C1=O)NN=C1C(=O)Nc2ccc(F)cc21 [Compound 16, 2-(2,5-Dioxo-4,4-diphenylimidazolidin-1-yl)-N′-(5-fluoro-2-oxoindolin-3-ylidene)acetohydrazide] | 64 ± 0.6 | 95 ± 1 | 18.5 ± 1.6 | 59 | percentage of apoptotic cells ([7]; 5 μM): 48.6%; percentage of apoptotic cells ([7]; 10 μM): 63.4%; change of caspase-9 activity [8]: no significant changes; IC50 [4]: 0.09 ± 0.01 µM; change of caspase-8 activity [9]: no significant changes; change of caspase-3/7 activity [10]: approximately 40%; IC50 [5]: 6.17 ± 0.22 µM; cells with increased level of ROS production [11]: 37.7%
13 | O=C(CN1C(=O)NC(c2ccccc2)(c2ccccc2)C1=O)NN=C1C(=O)Nc2ccc(Br)cc21 [Compound 17, N′-(5-Bromo-2-oxoindolin-3-ylidene)-2-(2,5-dioxo-4,4-diphenylimidazolidin-1-yl)acetohydrazide] | 138 ± 2.6 | 77 ± 1.5 | 29 ± 1.7 | 81 | –
14 | O=C(CN1C(=O)NC(c2ccccc2)(c2ccccc2)C1=O)NN=C1C(=O)Nc2ccc([N+](=O)[O-])cc21 [Compound 18, 2-(2,5-Dioxo-4,4-diphenylimidazolidin-1-yl)-N′-(5-nitro-2-oxoindolin-3-ylidene)acetohydrazide] | 80 ± 0.7 | 229 ± 5.2 | 30 ± 1.2 | 113 | IC50 [4]: 2.52 ± 0.09 µM; IC50 [5]: 0.37 ± 0.01 µM
15 | COc1ccc2c(c1)C(=NNC(=O)CN1C(=O)NC(c3ccccc3)(c3ccccc3)C1=O)C(=O)N2 [Compound 19, 2-(2,5-Dioxo-4,4-diphenylimidazolidin-1-yl)-N′-(5-methoxy-2-oxoindolin-3-ylidene)acetohydrazide] | 174 ± 2.9 | 170 ± 2.2 | 118 ± 1.3 | – | –
16 | CC(=O)O[C@@]12CO[C@@H]1C[C@H](O)[C@@]1(C)C(=O)[C@H](O)C3=C(C)[C@@H](OC(=O)[C@H](O)[C@@H](NC(=O)OC(C)(C)C)c4ccccc4)C[C@@](O)([C@@H](OC(=O)c4ccccc4)[C@H]21)C3(C)C [Docetaxel, reference compound] | 100 ± 2.2 | 100 | 100 ± 3.8 | 83 | IC50 [2, 13]: 50 ± 1.3 µM
